≈ marks a conversion by molar mass, not a printed value.
Assays:
[1] = Antitumor activity in vivo against the 6C3HED lymphosarcoma dosed for 10 days at 270 mg/kg; format: functional; settings: Mus musculus, 192 h, in the assay text read “8 days” for “10 days”
How it was run: (§1)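 Tumor fragments (about 1–2 mm) implanted sc via trochar into a subaxillary site of syngeneic mice (C3H, C57BL/6, Balb/C or DBA/2) or Holtz rats. Groups were 7–10 randomized animals. Compound was suspended in 2.5% Emulphor in 0.9% saline and given orally by gavage or ip, usually from the day after implantation. Tumor volume versus untreated controls was measured one day after the final dose and reported as % inhibition. Scoring bands: +++ 95–100%, ++ 80–94%.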

CCRF-CEM = assay: Concentration required to inhibit growth of CCRF-CEM cells in culture for 72 hr to 50% of control growth; format: functional, cell-based; settings: Homo sapiens
[2] = Antitumor activity in vivo against the 6C3HED lymphosarcoma dosed for 10 days at 300 mg/kg (intraperitoneal dosing for 8 days); format: functional; settings: Mus musculus, ip; how it was run: as §1
[3] = Antitumor activity in vivo against the 6C3HED lymphosarcoma, dosed for 8 days at 300 mg/kg; settings: Mus musculus, 192 h
[4] = Antitumor activity in vivo against the 6C3HED lymphosarcoma dosed for 10 days at 1600 mg/kg (intraperitoneal dosing for 8 days); format: functional; settings: Mus musculus, ip
How it was run: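 Solid tumor fragments of about 1–2 mm were implanted sc by trochar into the subaxillary site of syngeneic mice. Treatment began the day after implantation. Compound was suspended in 2.5% Emulphor in 0.9% saline and given ip. Groups had 7–10 randomized animals. Percent inhibition of growth was scored from tumor volume versus controls one day after the final dose.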

6C3HED [5] = assay: Antitumor activity in vivo expressed as percent of inhibition in 6C3HED-lymphosarcoma tumor cell line; format: functional, Mus musculus; how it was run: as §1
B16 [6] = assay: Antitumor activity in vivo expressed as percent of inhibition in B-16-melanoma […] cell line; format: functional, Mus musculus; how it was run: as §1
Colon 26 [7] = assay: Antitumor activity in vivo expressed as percent of inhibition in C-26-colon carcinoma cell line; format: functional, Mus musculus; how it was run: as §1
CA-755 [8] = assay: Antitumor activity in vivo expressed as percent of inhibition in CA-755-mammary adenocarcinoma tumor cell line; format: functional, Mus musculus; how it was run: as §1
C3H [9] = assay: Antitumor activity in vivo expressed as percent of inhibition in C3H-mammary adenocarcinoma cell line; format: functional, Mus musculus; how it was run: as §1
L1210 = assay: Antitumor activity in vivo and the activity was determined as percent increase in life span determined against L1210V-lymphocytic leukemia tumor cell lines; format: functional, Mus musculus
How it was run: (§2)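 The ascites tumor inoculum of 1 × 10^6 cells was given ip to DBA/2 mice, and treatment started the next day. Compound was suspended in 2.5% Emulphor in 0.9% saline. Groups had 7–10 animals. %ILS = (MDD treated − MDD control)/MDD control × 100. Deaths before the control median day of death were counted as toxic. Values are optimal from at least two experiments.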

[10] = tested on: Lewis lung carcinoma cell line; assay: Antitumor activity in vivo expressed as percent of inhibition in Lewis-lung carcinoma cell line; format: functional, Mus musculus; how it was run: as §1
P388 [11] = assay: Antitumor activity in vivo and the activity was determined as percent increase in life span determined against P388-lymphocytic leukemia tumor cell lines; format: functional, Mus musculus; how it was run: as §2
Rattus norvegicus [12] = assay: Antitumor activity in vivo expressed as percent of inhibition in Yoshida-sarcoma (rat) cell line; format: functional; how it was run: as §1
X5563 [13] = assay: Antitumor activity in vivo expressed as percent of inhibition in X5563-plasma cell myeloma cell line; format: functional, Mus musculus; how it was run: as §1
P1534J = assay: Antitumor activity in vivo expressed as percent of inhibition in P1534J-lymphatic leukemia cell line; format: functional, Mus musculus
M-5 (Mus musculus) [14] = assay: Antitumor activity in vivo expressed as percent of inhibition in M-5-ovarian carcinoma cell line
6C3HED [15] = assay: Antitumor activity in vivo expressed as percent of inhibition in 6C3HED-lymphosarcoma tumor cell line; 95-100% inhibition; format: functional, Mus musculus; how it was run: as §1
B16 [16] = assay: Antitumor activity in vivo expressed as percent of inhibition in B-16-melanoma (solid) cell line; format: functional, Mus musculus; how it was run: as §1
Colon 26 [17] = assay: Antitumor activity in vivo expressed as percent of inhibition in C-26-colon carcinoma cell line; 95-100% inhibition; format: functional, Mus musculus; how it was run: as §1
CA-755 [18] = assay: Antitumor activity in vivo expressed as percent of inhibition in CA-755-mammary adenocarcinoma tumor cell line; 95-100% inhibition; format: functional, Mus musculus; how it was run: as §1
M109 = assay: Antitumor activity in vivo expressed as percent of inhibition in Madison-lung carcinoma cell line; 80-94% inhibition; format: functional, Mus musculus; how it was run: as §1
P388 [19] = assay: Antitumor activity in vivo and the activity was determined as percent increase in life span determined against P388-lymphocytic leukemia tumor cell lines; 50-99 %; format: functional, Mus musculus; how it was run: as §2
Rattus norvegicus [20] = assay: Hypoglycemic activity expressed as (Maximum reduction in blood glucose in mg/dL relative to predosing glucose level)/(time in hours at which maximum reduction occurred); format: functional
How it was run: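 Fed male Sprague-Dawley rats (175–200 g), four per compound, received a single oral gavage dose of 200 mg/kg suspended in 5% acacia. Tail blood was sampled before dosing and at 1, 2, 3 and 5 h, and glucose was measured by glucose oxidase/peroxidase colorimetry. Each rat served as its own control. Value = maximum fall from predose glucose (mg/dL) divided by the hour at which that maximum occurred.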

X5563 [21] = assay: Antitumor activity in vivo expressed as percent of inhibition in X5563-plasma cell myeloma cell line; 60-79 % inhibition; format: functional, Mus musculus; how it was run: as §1
C3H [22] = assay: Antitumor activity in vivo expressed as percent of inhibition in C3H-mammary adenocarcinoma cell line; 95-100% inhibition; format: functional, Mus musculus; how it was run: as §1
M-5 (Mus musculus) [23] = assay: Antitumor activity in vivo expressed as percent of inhibition in M-5-ovarian carcinoma cell line; 95-100% inhibition
[24] = Antitumor activity in vivo against the 6C3HED lymphosarcoma dosed for 10 days at 600 mg/kg; format: functional; settings: Mus musculus, 192 h, in the assay text read “dosed for 8 days” for “dosed for 10 days”; how it was run: as §1

For `O=C(Nc1cccc(C(F)(F)F)c1)NS(=O)(=O)c1ccc([N+](=O)[O-])cc1`, the inhibition in vivo at 270 mg/kg [1] was 20% and the IC50 (CCRF-CEM) was greater than 20 µg/mL.
With `O=C(NC(=O)c1ccccc1)Nc1ccc(Cl)cc1` the inhibition in vivo at 300 mg/kg [2] was 0%, the IC50 (CCRF-CEM) was greater than 20 µg/mL and the inhibition in vivo at 300 mg/kg [3] was 7%.
With `O=C(NC(=O)c1c(F)cccc1F)Nc1ccc(Cl)cc1` [DIFLUBENZURON] the inhibition in vivo at 1600 mg/kg [4] was 33%, the IC50 (CCRF-CEM) was greater than 20 µg/mL and the inhibition in vivo at 300 mg/kg [3] was 6%.
`Cc1ccc(S(=O)(=O)NC(=O)Nc2ccc(Cl)cc2)cc1` [LY-181984] gave an Inhibition (6C3HED [5]) of 100%, an Inhibition (B16 [6]) of 79% and an Inhibition (Colon 26 [7]) of 94%. For the same compound, the Inhibition (CA-755 [8]) was 100%, the Inhibition (C3H [9]) was 94% and the IC50 (CCRF-CEM) was 8.9 µg/mL (≈ 27.4 µM). It also gave an Increase in life-span (L1210) of less than 50%, an Inhibition [10] of less than 60% and an Increase in life-span (P388 [11]) of less than 50%. It also gave an Inhibition (Rattus norvegicus [12]) of 79%, an Inhibition (X5563 [13]) of 94% and an Inhibition (P1534J) of 100%. For the same compound, the inhibition in vivo at 300 mg/kg [3] was 100% and the Inhibition (M-5 (Mus musculus) [14]) was 100%.
Compound `O=C(Nc1ccc(Cl)cc1)NS(=O)(=O)c1ccc2c(c1)CCC2` [SULOFENUR] has an Inhibition (6C3HED [15]) of 100%, an Inhibition (B16 [16]) of less than 60% and an Inhibition (Colon 26 [17]) of 100%. For the same compound, the Inhibition (CA-755 [18]) was 100%, the IC50 (CCRF-CEM) was 11.2 µg/mL (≈ 31.9 µM) and the Inhibition [10] was less than 60%. For the same compound, the Inhibition (M109) was 94%, the Increase in life-span (P388 [19]) was 99% and the Ratio (Rattus norvegicus [20]) was 0. For the same compound, the Inhibition (X5563 [21]) was 79%, the Inhibition (C3H [22]) was 100% and the inhibition in vivo at 300 mg/kg [3] was 100%. For the same compound, the Inhibition (M-5 (Mus musculus) [23]) was 100%.
In the case of `CCCCNC(=O)NS(=O)(=O)c1ccc(C)cc1` [TOLBUTAMIDE], the inhibition in vivo at 600 mg/kg [24] is reported as 45%.

Source: ChEMBL document CHEMBL1124898, “Novel agents effective against solid tumors: the diarylsulfonylureas. Synthesis, activities, and analysis of quantitative structure-activity relationships” (J Med Chem, 1990)
